# Measurements from ChEMBL document CHEMBL4513216, “Probing the Open Global Health Chemical Diversity Library for Multistage-Active Starting Points for Next-Generation Antimalarials” (ACS Infect Dis, 2020).
# Assay: Toxicity liver stage against HepG2, at 10uM
# Assay type: cell-based
# Design: test concentration 10 uM, cell line HepG2-A16-CD81EGFP
# Conditions: human, HepG2-A16-CD81EGFP cells; read-out: INHIBITION
# Method in brief: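 Uninfected HepG2-A16-CD81EGFP cells, 3 × 10^3 per well, 1536-well, plated on prespotted compound at 10 μM final, parasite-free screening media added to match infected plates; puromycin 10 μM positive, DMSO 0.5% negative; run in parallel with 48 h PbLuc assay at 37 °C, 5% CO2; viability by CellTiter-Glo luminescence, normalized to controls.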
row,Compound,cytotoxicity at 10 µM [%]
1,O=C1c2c(O)cc(O)cc2O[C@@H](c2ccc(O)cc2)[C@@H]1O,-0.639
2,CCOC(=O)CCn1cnc2onc(-c3ccc(OC)cc3)c2c1=O,18.8
3,CNCc1cc(C)n(-c2ccccc2OC)c1C,-45
4,N#Cc1nc(COc2ccc3c(c2)OCO3)oc1NC1CCCCC1,-41.4
5,Cc1cnc2c(c1NCc1cccnc1)c(=O)n(C)c(=O)n2C,-2.02
6,O=C(NCC1CCN(c2ncccn2)CC1)c1cnccn1,2.84
7,Cc1nsc(C(=O)NCCc2ccc(S(N)(=O)=O)cc2)n1,7.11
8,O=C(Cc1cccs1)Nc1cnn(C2CCOCC2)c1,-0.779
9,CC(C)CN1C(=O)CO[C@@H]2CN(C(=O)NC(C)C)C[C@H]21,-5.27
10,Cc1c(C)n(Cc2ccncc2)c2nc3c(c(N)c12)CCCCC3,1.26
11,CCC(=O)c1ccc(Br)cc1NN1c2cc(Br)ccc2C(=O)C1(C)OC (stereo not given),78.6
12,Cc1ccccc1CN1CCCC1c1cccc(Nc2nccs2)n1 (stereo not given),13.3
13,Cc1cc(C2CCCCN2C(=O)c2ccsc2)nc2nccn12 (stereo not given),-11.8
14,Cc1nccn1-c1nccnc1C1CCN(Cc2ccc(F)cc2)CC1,-5.43
15,Cc1cc(-c2cnc(NCc3cccnc3)nc2C(C)C)on1,19.2
16,NCCn1nc(C2CCN(Cc3ccc(Cl)c(Cl)c3)C2)c2nccnc21 (stereo not given),27.7
17,COc1c(CNCCc2c[nH]c3cc(F)ccc23)c(C)nn1C,-7.53
18,CC(c1ccccc1F)N(CC(N)=O)C1CC1 (stereo not given),-46.3
19,CCc1ccc(C(=O)N2CCC(N(C)C(=O)OC(C)(C)C)C2)o1 (stereo not given),-48
20,CN1CCC(N(Cc2ccco2)S(=O)(=O)c2cc(Br)ccc2Br)CC1,-17.7
21,Cc1ccc(OCC(=O)NS(=O)(=O)Cc2ccccc2)cc1,2.07
22,CCNC(=O)CN(CC)C(=O)c1cccc(Nc2cnn(C)c2)c1,7.68

row,Compound,cytotoxicity at 10 µM [%]
1,COc1ccncc1NCc1ccsc1,19
2,Cc1nc(COC(=O)c2cccc3c2OCCO3)no1,5.55
3,Cc1cccc(CN(Cc2ccccn2)Cc2ncc(C(C)(C)C)o2)c1,3.49
4,CCc1ccc(CCC(=O)N2CCC(=O)Nc3cccnc32)cc1,-46.7
5,CC(C)c1ccc(/C=C/CC(=O)NC2CCS(=O)(=O)CC2)cc1,5.5
6,CN1CCOC(CNCCOc2ccc(C#N)cc2)C1 (stereo not given),9.34
7,Cc1ccccc1CC(C)(C)NC(=O)CCOc1cccc(C(N)=O)c1,-4.07
8,CCS(=O)(=O)Cc1nc(-c2cnn3c(C)cc(C)nc23)no1,-4.79
9,NC(=O)C1CN(c2ccc(Br)cn2)CCO1 (stereo not given),0.105
10,O=C(NCCN1CCOCC1)C(OC1CCCC1)c1ccccc1 (stereo not given),-2.99
11,CCOC(=O)C1CCN(C(=O)CN2CCCC2c2ccccc2C)CC1 (stereo not given),7.97
12,CN(C(=O)CCC(F)(F)F)c1cccc2ncccc12,1.9
13,CC(NC(=O)CSCC(N)=O)c1ccccc1Oc1ccccc1 (stereo not given),4.84
14,Cc1nc(N2CCC3(CCOC3)C2)c2cc[nH]c2n1 (stereo not given),-2.95
15,Cc1ccc(C(CNCc2ccc(C#N)cc2)N2CCOCC2)s1 (stereo not given),15.3
16,COCc1nc2cc(NCc3scnc3C)ccc2o1,18.6
17,Cc1cc(C(=O)Nc2ccc3oc(=O)n(CCN(C)C)c3c2)c(C)o1,-2.22
18,Cc1nn(C)c(C)c1C1CCCN1c1ncnc2sccc12 (stereo not given),44.1
19,CC(C)CC(=O)NCc1cccc(OCCN(C)C2CCOCC2)c1,11.5
20,NC(=O)C1CCN(Cc2cc3c(cc2Br)OCCO3)C1 (stereo not given),0.641
21,CCc1nc(C2CCCN2Cc2nc(C(C)(C)C)no2)no1 (stereo not given),12.9
22,Cc1c(C(C)NC(=O)N2CCN(C3CCCC3)CC2)cnn1C (stereo not given),3.02

row,Compound,cytotoxicity at 10 µM [%]
1,N#CCSCCCN1CCN(C(=O)c2ccccc2F)CC1,-147
2,Cc1noc(-c2ccnc(N3CCC(CN4CCOCC4)CC3)c2)n1,-2.11
3,Cc1ccc(OCC(O)COC2CCOCC2)c(Cl)c1 (stereo not given),-5.27
4,CCN(CC)S(=O)(=O)N(C)Cc1ccncc1,0.52
5,Cc1ncsc1CNC(=O)NCC1(c2ccc3c(c2)OCO3)CC1,14.3
6,CC(=O)N1CCCC(C(=O)N2CCN(Cc3cc(C)on3)CC2)C1 (stereo not given),-52.2
7,Cc1ccc2cc(C(=O)N3CCN(C(=O)N(C)C)CC3)ccc2n1,-52.1
8,O=C(CN1CCCCC1Cn1cncn1)NC1CCN(C2CC2)CC1 (stereo not given),-19.3
9,Cc1ccc(C(=O)NC2CCN(Cc3noc(CC(C)C)n3)CC2)s1,-15.2
10,CN(C)Cc1cncc2c1CCN(CC(=O)N(C)C)C2,-99.4
11,CC(C)Nc1nc(-c2ccccc2)nc2c1CCN(C(=O)CC#N)CC2,-104
12,O=C(N[C@@H]1CN(Cc2ccoc2)C[C@@H]2CCCO[C@@H]21)C1CCC1,-95.8
13,Cc1cccc(C(=O)N2CCC3(CC2)CC(c2cnn(C)c2)CO3)c1 (stereo not given),-78.7
14,CNC(=O)N1CCc2nc(C(=O)NCc3cccc(OC)c3)sc2CC1,-84.2
15,Cn1cccc1C(=O)N1CCC2(CC1)CN(c1ccsc1)C(=O)CO2,-76.9
16,COc1cc(N2C[C@@H]3COC[C@]3(COc3ccc(C#N)cn3)C2)ncn1,32.2
17,Cc1cccn2c(CC(=O)N3CCC(CCn4cccn4)CC3)cnc12,-53.1
18,CC(C)c1nnsc1CN1CCc2[nH]nc(-c3ccc(F)c(F)c3)c2C1,25.9
19,O=S(=O)(NCc1ccccc1)N1CCCN(c2ccncc2)CC1,-11
20,Cc1cnc(N2CCCC(c3ccccc3)C2)nc1-c1ccnn1C (stereo not given),-1.18
21,COC(=O)c1cc(CN2CCN(c3ncccc3C)CC2)ccc1O,-0.503
22,CN(Cc1ccc(-n2cccn2)cc1)C[C@@H]1CCCN2CCCC[C@H]12,0.537

row,Compound,cytotoxicity at 10 µM [%]
1,CCc1ccc(C(=O)N2CCC3(CCC(=O)N(CCN(C)C)C3)CC2)[nH]1,5.96
2,Cc1ccc2nc(CN(C)Cc3n[nH]c4c3CCCCC4)[nH]c2c1C,17.1
3,COc1ccc2c(c1)OCC(CNc1cc(N)nc(SC)n1)C2 (stereo not given),34.4
4,COc1cccc(OC2CN(C(=O)CCn3cnc4ccccc43)C2)c1,3.67
5,Cc1nc(CC(=O)NCc2csc(N3CCCC3)n2)cs1,-5.26
6,COc1ccnc(CN(C)C(=O)CSc2nnc(N)s2)c1,3.94
7,COc1ccc(C(=O)C2CCCN(CCc3ccccc3)C2)c(OC)c1 (stereo not given),7.8
8,Cc1ccsc1CN1CCC(n2cc(C(O)c3ccccc3)nn2)CC1 (stereo not given),8.69
9,Cc1nn(CCO)cc1CN1CCCC1c1nc2c(C)cccc2[nH]1 (stereo not given),3.83
10,c1ccc(C(Cn2cnnc2)N2CCOCC2)nc1 (stereo not given),0.997
11,COc1ccc(Cl)cc1-n1nc(C2CCCC2)nc1Cn1cnnn1,-15.5
12,CSc1cccc(CN(C)C(=O)Nc2nc(C)n(C)n2)c1,2.78
13,COc1cccc(Cn2ncnc2CCC(C)N2CCN(C)CC2)c1 (stereo not given),-4.05
14,CCN1CCC(CC(=O)NCc2nc(C)cc(C)n2)CC1,-8.75
15,c1ccc(C(CC2CN(Cc3c[nH]cn3)CCO2)c2ccccc2)cc1 (stereo not given),-5.54
16,CN1CCN(Cc2n[nH]c(=O)n2CC2CCCCC2)CC1,-47.9
17,c1ccc(C2CN(C3CC3)CC3(CCN(Cc4cscn4)CC3)C2)cc1 (stereo not given),5.58
18,CNc1ccc(C(=O)N(C)Cc2ccc3ccccc3n2)cn1,1.5
19,C[C@@H]1CN(CC(C)(C)N2CCCCC2)CC[C@@]1(O)C1CC1,-4.6
20,COc1ccccc1N1CC(NC(=O)c2cc(C(C)C)nn2C)CC1=O (stereo not given),52.4
21,CN(c1ccc(C(=O)NCCCN2CCCCC2)c(Cl)c1)S(C)(=O)=O,-0.313
22,COc1cccc(CC(=O)N2CCC3(CC2)OCCCC3O)c1OC (stereo not given),-5.7

row,Compound,cytotoxicity at 10 µM [%]
1,O=C1CC(c2ccc(F)cc2)c2cnn(C3CCCC3)c2N1 (stereo not given),3.82
2,CC(=O)c1ccn(CC(=O)Nc2nn(CC3CC3)c3ccccc23)n1,9.34
3,CSCCC1c2nc[nH]c2CCN1Cc1cc(Cl)ccc1O (stereo not given),23.3
4,CCn1ccnc1CN1CCC(CCC(=O)Nc2ccccc2Cl)CC1,-26.5
5,COc1ccc(CCN2CCCC(CN(C)Cc3ccc(C)o3)C2)cc1 (stereo not given),-14.5
6,Cc1cnn(CC2CN(Cc3cccc(OC(C)C)c3)CCO2)c1 (stereo not given),-4.83
7,CN(C)c1cc(CNC(=O)Nc2ccc(N3CCCC3)nc2)ccn1,-0.338
8,Cc1ccc(C(=O)N2CCC(Oc3ccc(C)c(C)c3)CC2)c(=O)[nH]1,12.9
9,Cc1csc(N2CCCN(C(=O)Cc3ccc(C)s3)CC2)n1,-12
10,CC(C(=O)Nc1cccc(N2CCCCC2)c1)n1cncn1 (stereo not given),-7.3
11,CN(C)c1cc(CNC(=O)c2cn(-c3ccc(F)cc3)nn2)ccn1,11.5
12,CC(C)(C)C(O)CN1CCN(C(=O)c2cccc3[nH]ncc23)CC1 (stereo not given),5.93
13,CC1N(C)C(=O)COC12CCN(Cc1nccs1)CC2 (stereo not given),-124
14,Cc1cccc(C(=O)N2CC[C@]3(C[C@H](OCc4ccccn4)CO3)C2)c1,-70.9
15,Cc1cc(CN2C[C@@H]3COC[C@]3(CNC(=O)N3CCCC3)C2)no1,-77.5
16,c1ccc2c(c1)C(NC1CCCC1)CC21CCNCC1 (stereo not given),-120
17,CC(C)NC(=O)N1CCN(CC2CC2)CC2(CNC(=O)C2)C1 (stereo not given),2.52
18,CC(C)CN1C(=O)C2(CCN(CC3CCOCC3)C2)c2ccccc21 (stereo not given),-71.2
19,COCCN1CCc2cc(C(=O)NC(C)C)c(NCC3CC3)nc2CC1,3.22
20,Cc1cccc(CN2C(=O)CC[C@@H]3[C@H]2CCN3Cc2ccc(F)cc2)n1,-72.1
21,O=C(N1CCCC1)N1CCC2(CCCN(CCOc3ccccc3)C2)C1 (stereo not given),11.3
22,CN(Cc1cccnc1)C1CC2(CCN(Cc3cccnc3)CC2)C1,-87.2
